What was measured:
[1] = Cytotoxicity against human DU145 cells assessed as cell growth inhibition after 48 hrs by MTT assay; format: functional, cell-based; details: DU-145, 48 h
Procedure, shortened: (§1)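 Cell lines (NCCS) grown in DMEM or RPMI with 10% FBS and antibiotic-antimycotic at 37 °C, 5% CO2, 90% humidity. Cells seeded at 3-5×10^3 per well, treated 48 h with serial dilutions in medium beside vehicle control. Medium replaced with MTT (0.5 mg/mL) for 4 h, absorbance read at 570 nm. IC50 taken from concentration-response curves; sunitinib served as reference.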

[2] = Cytotoxicity against human BT549 cells assessed as cell growth inhibition after 48 hrs by MTT assay; format: functional, cell-based; details: BT-549, 48 h; procedure, shortened: as §1
[3] = Cytotoxicity against human HeLa cells assessed as cell growth inhibition after 48 hrs by MTT assay; format: functional, cell-based; procedure, shortened: as §1
[4] = Cytotoxicity against human PC3 cells assessed as cell growth inhibition after 48 hrs by MTT assay; format: functional, cell-based; details: PC-3, 48 h; procedure, shortened: as §1
[5] = Cytotoxicity against human A549 cells assessed as cell growth inhibition after 48 hrs by MTT assay; format: functional, cell-based; details: A549, 48 h; procedure, shortened: as §1
[6] = Cytotoxicity against human MDA-MB-231 cells assessed as cell growth inhibition after 48 hrs by MTT assay; format: functional, cell-based; details: MDA-MB-231, 48 h; procedure, shortened: as §1
[7] = Cytotoxicity against human RWPE1 cells assessed as cell growth inhibition after 48 hrs by MTT assay; format: toxicity, cell-based, RWPE-1

SMILES	IC50 [1] [µM]	IC50 [2] [µM]	IC50 [3] [µM]	IC50 [4] [µM]	IC50 [5] [µM]	IC50 [6] [µM]	IC50 at 48 h [7] [µM]
Cc1ccc(C(C#Cc2ccccc2)c2ccc3c(c2)/C(=C\c2cccc(OCc4cn(Cc5ccccc5)nn4)c2)C(=O)N3)cc1 (centres undefined)	28.9	> 50	32.8	> 50	36.6		
O=C1Nc2ccccc2/C1=C/c1cccc(OCc2cn(Cc3ccccc3)nn2)c1		> 50		34.5	31.5		
O=Cc1cccc(OCc2cn(Cc3ccccc3)nn2)c1	> 50	> 50	> 50	> 50	> 50	> 50	
O=C1Nc2ccc(C(c3ccccc3)c3ccccc3)cc2/C1=C\c1cccc(OCc2cn(Cc3ccccc3)nn2)c1	> 50	> 50	> 50	> 50	> 50	> 50	
COc1cc(Cn2cc(COc3cccc(/C=C4\C(=O)Nc5ccccc54)c3)nn2)cc(OC)c1		> 50	33.8	31.7	43.3	> 50	
O=C1Nc2cc(Br)ccc2/C1=C\c1cccc(OCc2cn(Cc3ccccc3)nn2)c1	5.7	> 50		> 50	9.6		
O=C1Nc2ccc(Cl)cc2/C1=C/c1cccc(OCc2cn(Cc3ccccc3)nn2)c1	24.2			> 50	> 50		
O=C1Nc2ccc(Br)cc2/C1=C/c1cccc(OCc2cn(Cc3ccccc3)nn2)c1	35.1	> 50	> 50	> 50	> 50	> 50	
O=C1Nc2ccc([N+](=O)[O-])cc2/C1=C\c1cccc(OCc2cn(Cc3ccccc3)nn2)c1		> 50	> 50	> 50	> 50	> 50	
CC(=O)c1ccc2c(c1)/C(=C/c1cccc(OCc3cn(Cc4ccccc4)nn3)c1)C(=O)N2	> 50	> 50	> 50	> 50	36.3	> 50	
CC(=O)c1ccc2c(c1)/C(=C\c1cccc(OCc3cn(Cc4ccccc4)nn3)c1)C(=O)N2	> 50	> 50	> 50	> 50	> 50	> 50	
O=C1Nc2ccccc2/C1=C\c1cccc(OCc2cn(Cc3ccccc3)nn2)c1	31.7	> 50	32.3	29.5	> 50		
O=C1Nc2ccc(C(=O)c3ccccc3)cc2/C1=C\c1cccc(OCc2cn(Cc3ccccc3)nn2)c1	> 50	> 50	> 50	> 50	> 50	> 50	
CCN(CC)CCNC(=O)c1c(C)[nH]c(/C=C2\C(=O)Nc3ccc(F)cc32)c1C [SUNITINIB]	16.3		10.4	12.6		7.4	25.2
O=C1Nc2ccc(F)cc2/C1=C\c1cccc(OCc2cn(Cc3ccccc3)nn2)c1		> 50	> 50	> 50	> 50	> 50	
Cc1ccc(C(C#Cc2ccccc2)c2ccc3c(c2)/C(=C/c2cccc(OCc4cn(Cc5ccccc5)nn4)c2)C(=O)N3)cc1 (centres undefined)	> 50	> 50	> 50	> 50	> 50	> 50	
COc1ccc(Cc2ccc3c(c2)/C(=C/c2cccc(OCc4cn(Cc5ccccc5)nn4)c2)C(=O)N3)cc1	6.7	36	7.7	> 50	30.5	20.4	
O=C1Nc2cc(Cl)ccc2/C1=C\c1cccc(OCc2cn(Cc3ccccc3)nn2)c1	20.1	> 50	> 50	> 50	> 50	> 50	
COc1ccc(Cc2ccc3c(c2)/C(=C\c2cccc(OCc4cn(Cc5ccccc5)nn4)c2)C(=O)N3)cc1	> 50	> 50		32.2	> 50	> 50	
COc1cc(Cn2cc(COc3cccc(/C=C4/C(=O)Nc5ccccc54)c3)nn2)cc(OC)c1	25.6		22	37.1	26.7	11.7	
